Measured values pooled from the literature.
Compare with care: the assays were run in different laboratories.
Target: Calcium/calmodulin-dependent protein kinase kinase 1 (CAMKK1, Homo sapiens, UniProt Q8N5S9)

For `CN(c1ccnc(CNc2nc(Nc3ccc4c(c3)CC(=O)N4)ncc2C(F)(F)F)n1)S(C)(=O)=O`, the remaining binding was 90% (cell-free assay, competition with immobilised ligand; 1 µM).
`Cn1c2c(c3ccc(Cl)c(Cl)c31)C(C#N)C1(CCOCC1)NC2=O` (stereo not drawn) gave a ΔTm of 1.2 °C (thermal stability, DSF; 10 µM).
For `O=C(Nc1cnn(-c2csc(C(=O)NC3COC3)c2)c1)Nc1ccccc1Cl`, the remaining activity was 130% (enzyme activity, inhibitor; 5 µM).
`COc1cccc2c(NCc3ccccc3)nc(-n3c(N)nc4ccccc43)nc12` has an inhibition of -24.9% (target engagement in cells, inhibitor, chemoproteomics; 20 mM).
With `Cn1c2c(c3ccc(Cl)c(Cl)c31)C(C#N)C(C)(C)NC2=O` (stereo not drawn) the ΔTm was 2.6 °C (thermal stability, DSF; 10 µM).
With `CCCCN(CCCC)C(=O)CN1C[C@H](c2cc(OC)c3c(c2)OCO3)[C@@H](C(=O)O)[C@@H]1CC(C)(C)CCC` the remaining binding was 100% (cell-free assay, competition with immobilised ligand; 1 µM).
`O=C1NC(=O)c2cc(Nc3ccc(F)cc3)c(Nc3ccc(F)cc3)cc21` gave a remaining signal of 90.2% (cell-free assay; 0.5 µM).
For `Cc1nccc(COC(=O)N2C[C@@H]3[C@@H](CNC(=O)c4ccc5[nH]nnc5c4)[C@@H]3C2)n1`, the remaining binding was 100% (cell-free assay, competition with immobilised ligand; 1 µM).
For `CC(C)(O)[C@H]1CC[C@H](Nc2ccc3ncc(-c4cccc(C(F)(F)F)c4)n3n2)CC1`, the remaining activity was 91.8% (enzyme activity, inhibitor; 1 µM).
With `c1ccc(CNc2nc(N3CCOc4ccccc43)nc3c2CCCC3)cc1` the inhibition was -7.1% (target engagement in cells, inhibitor, chemoproteomics; 20 mM).
`CCN1CCC2(CC1)NC(=O)c1c(c3ccc(Cl)c(Cl)c3n1C)C2C#N` (racemic) gave a ΔTm of -0.1 °C (thermal stability, DSF; 10 µM).
`Cc1c(NC(=O)c2cc(C(N)=O)nc3cc(F)ccc23)c(C(F)(F)F)nn1Cc1ccc(C#N)cc1` gave a remaining binding of 97% (cell-free assay, competition with immobilised ligand; 1 µM).
For `CC(C)(C)c1nc2c(s1)c1nc(N)ncc1c1ccc(NS(=O)(=O)c3c(F)cccc3F)c(F)c12`, the remaining activity was 88% (enzyme activity, inhibitor, radiometric; 1 µM).
The remaining signal of `COc1cc(Nc2c(C#N)cnc3cc(OCCCN4CCN(C)CC4)c(OC)cc23)c(Cl)cc1Cl` is reported as 84.8% (cell-free assay; 0.5 µM).
The remaining binding of `O=c1nc(-c2ccccn2)sc2ccccc12` is reported as 96% (binding, competition with immobilised ligand; 1 µM).
`O=C1Nc2ccc(Cl)cc2C1=Cc1cc(Cl)c(O)c(Cl)c1` has a remaining signal of 52.5% (cell-free assay; 0.5 µM).
With `COCCOc1nc(-c2ccc(Cl)nc2)nc2c1CN(C(=O)c1ncn3ccccc13)CC2` the remaining binding was 100% (cell-free assay, competition with immobilised ligand; 0.1 µM).
The remaining activity of `O=C(Nc1cnn(-c2csc(C(=O)NC3COC3)c2)c1)Nc1c(F)cccc1Cl` is reported as 93.7% (enzyme activity, inhibitor; 5 µM).
